Two compounds from article PMC3442410 (Molecular Biology of the Cell, 2012) can be followed below.

Test [1] has as its target T1, OSBP (Oryctolagus cuniculus, UniProt P16258).
T1 sequence (P16258 1-809): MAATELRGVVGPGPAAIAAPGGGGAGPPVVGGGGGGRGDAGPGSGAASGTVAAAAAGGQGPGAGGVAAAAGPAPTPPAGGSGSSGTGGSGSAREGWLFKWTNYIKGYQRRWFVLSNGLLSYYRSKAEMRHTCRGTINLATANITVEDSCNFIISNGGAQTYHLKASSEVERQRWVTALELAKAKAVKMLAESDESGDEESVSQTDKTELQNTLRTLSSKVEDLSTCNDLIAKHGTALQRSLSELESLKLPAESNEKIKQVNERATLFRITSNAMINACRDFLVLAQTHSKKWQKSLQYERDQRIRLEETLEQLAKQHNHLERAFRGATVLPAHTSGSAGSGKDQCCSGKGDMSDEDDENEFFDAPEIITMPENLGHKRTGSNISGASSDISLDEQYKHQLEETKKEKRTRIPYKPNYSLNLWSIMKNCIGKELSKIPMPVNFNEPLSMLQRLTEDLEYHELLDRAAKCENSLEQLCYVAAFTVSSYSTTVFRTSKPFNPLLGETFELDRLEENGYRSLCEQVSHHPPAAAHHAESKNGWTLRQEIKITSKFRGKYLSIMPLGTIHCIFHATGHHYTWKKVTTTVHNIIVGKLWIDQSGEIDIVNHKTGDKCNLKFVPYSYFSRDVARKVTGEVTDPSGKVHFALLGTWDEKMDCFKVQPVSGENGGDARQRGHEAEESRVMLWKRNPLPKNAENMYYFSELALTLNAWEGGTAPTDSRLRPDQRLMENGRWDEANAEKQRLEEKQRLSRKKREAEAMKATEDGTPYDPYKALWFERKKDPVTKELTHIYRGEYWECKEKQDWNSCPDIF
The experiment in a line: Specific binding of [3H]25OH by purified OSBP. Also noted: species or system rabbit. Put shortly:
(§1)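 His-tagged (C-terminal V5-His) rabbit OSBP or mutant expressed in Sf21 cells by baculovirus, purified and kept in Tris-HCl pH 7.4/250 mM NaCl. 12 pmol protein incubated with [3H]25OH in 10 mM HEPES pH 7.4, 100 mM KCl, 2% polyvinyl alcohol at 4°C, 16 h. Charcoal-dextran added for 30 min, then spun 10,000 × g, 10 min. Supernatant bound sterol counted by scintillation. Specific binding is total minus binding with 40-fold excess unlabeled 25OH.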

Another test deals with T2, OSBP-S381A (Oryctolagus cuniculus, UniProt P16258, S381A).
T2 sequence (P16258 1-809 S381A): T1 sequence (P16258 1-809) with S381A
The test can be described thus: Specific binding of [3H]25OH by purified OSBP-S381A. On the set-up: species or system rabbit. Put shortly: as §1

The next test addresses T3, OSBP-S3E (Oryctolagus cuniculus, UniProt P16258, S381E/S384E/S387E).
T3 sequence (P16258 2-809 S381E/S384E/S387E limits assumed): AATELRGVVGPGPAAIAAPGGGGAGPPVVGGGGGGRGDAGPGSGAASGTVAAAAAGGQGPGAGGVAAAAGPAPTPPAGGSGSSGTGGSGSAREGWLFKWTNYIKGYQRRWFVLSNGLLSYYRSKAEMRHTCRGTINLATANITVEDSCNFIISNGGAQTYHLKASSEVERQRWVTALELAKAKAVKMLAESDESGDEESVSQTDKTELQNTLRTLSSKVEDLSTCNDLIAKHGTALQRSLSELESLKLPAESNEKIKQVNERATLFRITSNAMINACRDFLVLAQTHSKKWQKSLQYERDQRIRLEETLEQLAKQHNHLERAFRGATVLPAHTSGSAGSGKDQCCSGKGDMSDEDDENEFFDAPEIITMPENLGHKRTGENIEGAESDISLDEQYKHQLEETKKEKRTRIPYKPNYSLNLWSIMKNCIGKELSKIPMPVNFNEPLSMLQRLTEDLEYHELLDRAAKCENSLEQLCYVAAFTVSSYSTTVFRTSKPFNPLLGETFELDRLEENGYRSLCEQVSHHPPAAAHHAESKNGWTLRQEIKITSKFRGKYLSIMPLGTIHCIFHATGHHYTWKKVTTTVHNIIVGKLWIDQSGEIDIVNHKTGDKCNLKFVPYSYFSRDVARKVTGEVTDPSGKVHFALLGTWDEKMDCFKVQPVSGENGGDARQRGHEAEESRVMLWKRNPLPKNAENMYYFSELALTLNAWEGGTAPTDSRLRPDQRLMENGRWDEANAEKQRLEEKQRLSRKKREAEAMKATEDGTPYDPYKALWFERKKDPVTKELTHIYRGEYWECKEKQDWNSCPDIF
The experiment in a line: Specific binding of [3H]25OH by purified OSBP-S3E. Also noted: species or system rabbit. Put shortly:
as §1

For a further test, the system named is SM synthesis. The test can be described thus: 25OH-activated SM synthesis. The test is classed as cell-based, CHO cells. The note with it: 25OH 6 μM, 6 h. An outline of the steps: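 OSBP-deficient CHO cells (stable lentiviral shOSBP) grown in DMEM with 5% fetal calf serum, transiently transfected for 48 h (Lipofectamine 2000) with OSBP constructs carrying three silent shRNA-resistant mutations. Cells then treated with 25OH (6 μM) or solvent control for 6 h. SM and ceramide synthesis measured by [3H]serine incorporation. Mean and SEM of three experiments.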

In another test the target is T4, OSBP-S5E (Oryctolagus cuniculus, UniProt P16258, S381E/S384E/S387E/S388E/S391E).
T4 sequence (P16258 1-809 S381E/S384E/S387E/S388E/S391E): T1 sequence (P16258 1-809) with S381E, S384E, S387E, S388E, S391E
The test can be described thus: Specific binding of [3H]25OH by purified OSBP-S5E. Also noted: species or system rabbit. Put shortly: as §1

For test [2], the target named is T1, OSBP. The experiment in a line: Direct extraction of radiolabeled PI or PI. The test is classed as binding, rabbit. The following applies: OSBP 50 pmol; liposomes with 0.5 mol% [32P]PI(4)P; compared with [3H]PI.
Setting [3] is: [3H]25OH, 12 pmol protein, 4°C, 16 h.

Numbering of substitutions follows the chain as printed.

A word on the Kd: it is the equilibrium constant for the complex coming apart. `C[C@H](CCCC(C)(C)O)[C@H]1CC[C@H]2[C@@H]3CC=C4C[C@@H](O)CC[C@]4(C)[C@H]3CC[C@]12C` [25OH, 25-hydroxycholesterol]: the dissociation constant (Kd) on OSBP [1] stood at 0.028 ± 0.005 µM; on OSBP-S381A, 0.051 ± 0.012 µM; on OSBP-S3E it was 0.058 ± 0.014 µM; at OSBP-S5E it was 0.035 ± 0.009 µM. Also, the Bmax at OSBP [1] (setting [3]) was 0.63 ± 0.05; on OSBP-S381A (setting [3]), 0.68 ± 0.11; at OSBP-S3E (setting [3]), 0.49 ± 0.15. The “activation of SM synthesis” value was 2.5 fold with SM synthesis (deficient CHO cells expressing S381A/S3A, S5E/S3D or S5E/S3A double mutants) and 2.5 fold in the test on SM synthesis (deficient CHO cells expressing wild-type OSBP). For the same compound, at OSBP-S5E (setting [3]), the “binding capacity (Bmax)” value is recorded as 2.0 ± 0.26.

With “phosphatidylinositol 4-phosphate [PI(4)P]”, the “extraction from liposomes into supernatant” value on OSBP [2] was “extracted significantly more”.
